Measured values published in ChEMBL document CHEMBL2163321 (J Med Chem, 2012).
pIC50: −log10 of the molar value.

What was measured:
[1] = target: T1, Lysine-specific demethylase 7A (Homo sapiens, UniProt Q6ZMT4); assay: Inhibition of human KDM7A catalytic domain expressed in Escherichia coli by MALDI assay
T1 sequence (Q6ZMT4 whole entry): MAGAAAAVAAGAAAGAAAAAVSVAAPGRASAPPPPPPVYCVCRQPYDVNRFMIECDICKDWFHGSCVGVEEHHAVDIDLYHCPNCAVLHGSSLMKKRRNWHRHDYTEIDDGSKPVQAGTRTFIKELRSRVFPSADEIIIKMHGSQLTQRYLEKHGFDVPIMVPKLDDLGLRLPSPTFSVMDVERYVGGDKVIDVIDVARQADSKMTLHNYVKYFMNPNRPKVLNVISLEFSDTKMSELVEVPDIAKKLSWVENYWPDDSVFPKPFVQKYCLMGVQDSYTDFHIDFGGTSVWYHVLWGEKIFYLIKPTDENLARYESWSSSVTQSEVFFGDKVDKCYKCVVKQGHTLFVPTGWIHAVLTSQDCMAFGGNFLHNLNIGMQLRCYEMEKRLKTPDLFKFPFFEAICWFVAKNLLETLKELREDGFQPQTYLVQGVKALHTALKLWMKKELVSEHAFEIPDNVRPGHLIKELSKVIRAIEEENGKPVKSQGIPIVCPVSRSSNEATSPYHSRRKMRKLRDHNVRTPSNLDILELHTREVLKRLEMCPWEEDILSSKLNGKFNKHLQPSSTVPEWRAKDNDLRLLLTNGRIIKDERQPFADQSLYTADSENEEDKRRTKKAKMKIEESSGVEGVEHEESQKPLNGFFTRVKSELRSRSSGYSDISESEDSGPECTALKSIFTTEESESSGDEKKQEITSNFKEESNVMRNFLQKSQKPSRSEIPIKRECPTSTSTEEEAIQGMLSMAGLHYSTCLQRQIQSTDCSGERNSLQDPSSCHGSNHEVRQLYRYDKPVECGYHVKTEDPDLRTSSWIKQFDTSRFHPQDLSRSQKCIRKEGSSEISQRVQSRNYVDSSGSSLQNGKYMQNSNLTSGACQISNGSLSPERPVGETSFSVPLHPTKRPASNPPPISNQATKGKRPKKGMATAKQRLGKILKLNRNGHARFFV

[2] = target: Hypoxia-inducible factor 1-alpha inhibitor (Homo sapiens, UniProt Q9NWT6); assay: Inhibition of human FIH expressed in Escherichia coli by MALDI assay
[3] = target: Lysine-specific demethylase 6B (Homo sapiens, UniProt O15054); assay: Inhibition of human KDM6B catalytic domain expressed in Escherichia coli using methyl lysine peptide substrate by AlphaScreen assay
Procedure, shortened: (§1)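 AlphaScreen read-out: immunodetection of the lysine methylation state of the biotinylated histone peptide product, captured on streptavidin and Protein A conjugated beads. Reactions were run in the linear range with 2OG near or below its Km.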

Egl nine homolog 1 = Egl nine homolog 1 (Homo sapiens, UniProt Q9GZT9); assay: Inhibition of human PHD2 expressed in Escherichia coli by AlphaScreen assay
[4] = Inhibition of human KDM3A catalytic domain expressed in Sf9 cells methyl lysine peptide substrate by AlphaScreen assay
Procedure, shortened: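 AlphaScreen activity assay run within the linear range of the reaction. It immunodetects the lysine methylation state of a biotin-conjugated histone peptide product, using Streptavidin- and Protein A-conjugated beads.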

[5] = target: Lysine-specific demethylase 5C (Homo sapiens, UniProt P41229); assay: Inhibition of human KDM5C catalytic domain expressed in Sf9 cells using methyl lysine peptide substrate by AlphaScreen assay; procedure, shortened: as §1
[6] = target: T2, Gamma-butyrobetaine dioxygenase (Homo sapiens, UniProt O75936); assay: Inhibition of human BBOX1 by fluorescence based assay
T2 sequence (O75936 whole entry): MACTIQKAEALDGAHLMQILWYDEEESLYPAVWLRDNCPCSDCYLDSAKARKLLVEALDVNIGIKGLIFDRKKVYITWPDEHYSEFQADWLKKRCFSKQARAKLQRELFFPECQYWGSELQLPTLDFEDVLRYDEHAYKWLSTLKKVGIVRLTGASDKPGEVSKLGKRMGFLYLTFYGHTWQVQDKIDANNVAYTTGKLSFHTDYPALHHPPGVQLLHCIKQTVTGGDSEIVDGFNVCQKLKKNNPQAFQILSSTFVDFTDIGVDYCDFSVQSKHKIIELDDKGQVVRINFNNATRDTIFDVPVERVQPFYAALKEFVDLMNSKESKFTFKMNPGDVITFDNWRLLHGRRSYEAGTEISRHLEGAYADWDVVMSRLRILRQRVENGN

[7] = target: T3, Lysine-specific demethylase 4E (Homo sapiens, UniProt B2RXH2); assay: Inhibition of human KDM4E expressed in Escherichia coli using methyl lysine peptide substrate by AlphaScreen assay; procedure, shortened: as §1
T3 sequence (B2RXH2 whole entry): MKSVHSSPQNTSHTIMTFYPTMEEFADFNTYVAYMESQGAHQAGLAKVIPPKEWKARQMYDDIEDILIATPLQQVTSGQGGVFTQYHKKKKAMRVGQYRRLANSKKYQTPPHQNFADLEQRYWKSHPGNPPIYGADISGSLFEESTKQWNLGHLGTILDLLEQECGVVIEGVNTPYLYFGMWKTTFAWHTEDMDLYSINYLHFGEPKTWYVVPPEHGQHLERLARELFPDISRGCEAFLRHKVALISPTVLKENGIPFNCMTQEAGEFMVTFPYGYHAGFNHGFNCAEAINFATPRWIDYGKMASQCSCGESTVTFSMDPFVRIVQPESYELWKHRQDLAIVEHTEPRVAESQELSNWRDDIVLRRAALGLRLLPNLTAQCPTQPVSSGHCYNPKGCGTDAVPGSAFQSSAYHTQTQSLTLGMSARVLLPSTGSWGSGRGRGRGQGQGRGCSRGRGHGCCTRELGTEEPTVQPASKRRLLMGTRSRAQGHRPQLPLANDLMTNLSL

[8] = target: Histone lysine demethylase PHF8 (Homo sapiens, UniProt Q9UPP1); assay: Inhibition of human PHF8 expressed in Escherichia coli using methyl lysine peptide substrate by AlphaScreen assay
[9] = target: T4, Lysine-specific demethylase 2A (Homo sapiens, UniProt Q9Y2K7); assay: Inhibition of human KDM2A expressed in Escherichia coli using methyl lysine peptide substrate by AlphaScreen assay
T4 sequence (Q9Y2K7 whole entry): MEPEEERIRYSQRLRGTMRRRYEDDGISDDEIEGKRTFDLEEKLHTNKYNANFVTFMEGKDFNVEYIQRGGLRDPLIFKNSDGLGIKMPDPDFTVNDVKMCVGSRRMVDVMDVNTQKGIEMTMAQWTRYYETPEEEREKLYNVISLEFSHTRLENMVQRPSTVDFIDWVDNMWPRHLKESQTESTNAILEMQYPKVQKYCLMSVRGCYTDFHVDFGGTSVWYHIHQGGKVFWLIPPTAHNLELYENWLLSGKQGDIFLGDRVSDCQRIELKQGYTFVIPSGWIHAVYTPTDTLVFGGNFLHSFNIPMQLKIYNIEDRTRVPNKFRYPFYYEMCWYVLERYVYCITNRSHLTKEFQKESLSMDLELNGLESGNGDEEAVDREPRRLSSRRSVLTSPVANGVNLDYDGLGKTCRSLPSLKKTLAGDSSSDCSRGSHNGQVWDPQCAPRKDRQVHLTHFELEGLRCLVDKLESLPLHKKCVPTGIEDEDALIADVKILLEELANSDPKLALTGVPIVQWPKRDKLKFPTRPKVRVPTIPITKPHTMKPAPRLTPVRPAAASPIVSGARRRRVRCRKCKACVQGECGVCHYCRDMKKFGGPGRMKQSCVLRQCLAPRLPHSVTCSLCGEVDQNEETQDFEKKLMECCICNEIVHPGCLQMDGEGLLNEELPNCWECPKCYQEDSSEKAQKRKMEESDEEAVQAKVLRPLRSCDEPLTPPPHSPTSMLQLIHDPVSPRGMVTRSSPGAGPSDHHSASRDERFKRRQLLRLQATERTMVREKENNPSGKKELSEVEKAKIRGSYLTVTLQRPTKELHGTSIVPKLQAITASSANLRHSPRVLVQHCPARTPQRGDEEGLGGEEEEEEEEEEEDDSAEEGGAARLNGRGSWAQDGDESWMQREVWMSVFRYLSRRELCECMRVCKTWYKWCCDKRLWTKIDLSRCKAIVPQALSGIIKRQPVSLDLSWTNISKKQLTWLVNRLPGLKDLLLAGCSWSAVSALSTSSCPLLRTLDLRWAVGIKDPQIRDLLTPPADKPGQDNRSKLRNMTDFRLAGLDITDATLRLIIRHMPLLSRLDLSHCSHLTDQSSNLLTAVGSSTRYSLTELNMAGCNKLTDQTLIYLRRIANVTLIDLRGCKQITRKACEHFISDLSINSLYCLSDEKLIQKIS

Hypoxia-inducible factor 1-alpha inhibitor, sequence (Q9NWT6 whole entry, the tested form may be a part): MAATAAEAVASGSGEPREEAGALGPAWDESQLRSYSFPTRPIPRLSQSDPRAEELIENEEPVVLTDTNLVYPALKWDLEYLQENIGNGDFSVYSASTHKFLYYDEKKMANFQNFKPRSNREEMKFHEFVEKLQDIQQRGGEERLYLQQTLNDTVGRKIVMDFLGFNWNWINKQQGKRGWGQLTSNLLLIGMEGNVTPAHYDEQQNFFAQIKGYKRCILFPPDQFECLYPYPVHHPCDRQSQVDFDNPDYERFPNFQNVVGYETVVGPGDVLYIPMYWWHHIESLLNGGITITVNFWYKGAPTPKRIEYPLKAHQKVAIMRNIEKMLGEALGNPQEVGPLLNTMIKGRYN
Lysine-specific demethylase 5C, sequence (P41229 whole entry, the tested form may be a part): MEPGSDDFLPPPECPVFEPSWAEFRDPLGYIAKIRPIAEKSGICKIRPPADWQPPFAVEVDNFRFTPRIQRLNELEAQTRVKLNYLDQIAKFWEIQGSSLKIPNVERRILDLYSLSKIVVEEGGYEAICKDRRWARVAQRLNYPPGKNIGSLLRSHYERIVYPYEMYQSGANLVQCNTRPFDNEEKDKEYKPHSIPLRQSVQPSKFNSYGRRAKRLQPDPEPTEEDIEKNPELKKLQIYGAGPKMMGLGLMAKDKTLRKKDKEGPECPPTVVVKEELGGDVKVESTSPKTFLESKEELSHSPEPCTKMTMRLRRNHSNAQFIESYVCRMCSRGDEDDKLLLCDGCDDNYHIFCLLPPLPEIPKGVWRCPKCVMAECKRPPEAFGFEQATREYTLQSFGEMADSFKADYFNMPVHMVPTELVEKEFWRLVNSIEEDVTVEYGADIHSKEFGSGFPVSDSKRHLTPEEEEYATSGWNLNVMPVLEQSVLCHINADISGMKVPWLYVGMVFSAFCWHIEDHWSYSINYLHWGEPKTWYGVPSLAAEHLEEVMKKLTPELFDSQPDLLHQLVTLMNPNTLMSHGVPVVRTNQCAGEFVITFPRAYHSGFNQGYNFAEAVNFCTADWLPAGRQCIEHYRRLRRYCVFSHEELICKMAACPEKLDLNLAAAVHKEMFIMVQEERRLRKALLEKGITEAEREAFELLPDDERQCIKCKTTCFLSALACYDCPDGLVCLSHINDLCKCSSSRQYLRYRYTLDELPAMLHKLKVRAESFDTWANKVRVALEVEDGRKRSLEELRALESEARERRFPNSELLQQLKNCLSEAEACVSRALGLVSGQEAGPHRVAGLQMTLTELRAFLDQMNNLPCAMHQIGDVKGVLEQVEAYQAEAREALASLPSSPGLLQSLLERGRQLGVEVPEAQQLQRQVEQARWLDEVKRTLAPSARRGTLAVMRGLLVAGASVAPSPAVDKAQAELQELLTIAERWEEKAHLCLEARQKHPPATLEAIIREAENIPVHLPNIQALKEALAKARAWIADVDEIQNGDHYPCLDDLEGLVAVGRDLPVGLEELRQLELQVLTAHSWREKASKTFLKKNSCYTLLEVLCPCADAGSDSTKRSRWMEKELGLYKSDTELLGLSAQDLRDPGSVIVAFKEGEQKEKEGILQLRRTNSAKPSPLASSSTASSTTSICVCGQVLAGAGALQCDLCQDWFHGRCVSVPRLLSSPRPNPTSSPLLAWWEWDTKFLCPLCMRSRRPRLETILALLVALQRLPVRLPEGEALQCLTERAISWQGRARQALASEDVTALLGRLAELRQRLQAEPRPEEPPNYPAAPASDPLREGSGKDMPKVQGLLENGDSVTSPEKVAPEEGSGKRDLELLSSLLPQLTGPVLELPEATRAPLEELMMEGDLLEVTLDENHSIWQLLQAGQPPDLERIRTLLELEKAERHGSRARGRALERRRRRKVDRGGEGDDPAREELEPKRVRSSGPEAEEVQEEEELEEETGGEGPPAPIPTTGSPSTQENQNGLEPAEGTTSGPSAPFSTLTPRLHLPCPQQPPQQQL
Egl nine homolog 1, sequence (Q9GZT9 whole entry, the tested form may be a part): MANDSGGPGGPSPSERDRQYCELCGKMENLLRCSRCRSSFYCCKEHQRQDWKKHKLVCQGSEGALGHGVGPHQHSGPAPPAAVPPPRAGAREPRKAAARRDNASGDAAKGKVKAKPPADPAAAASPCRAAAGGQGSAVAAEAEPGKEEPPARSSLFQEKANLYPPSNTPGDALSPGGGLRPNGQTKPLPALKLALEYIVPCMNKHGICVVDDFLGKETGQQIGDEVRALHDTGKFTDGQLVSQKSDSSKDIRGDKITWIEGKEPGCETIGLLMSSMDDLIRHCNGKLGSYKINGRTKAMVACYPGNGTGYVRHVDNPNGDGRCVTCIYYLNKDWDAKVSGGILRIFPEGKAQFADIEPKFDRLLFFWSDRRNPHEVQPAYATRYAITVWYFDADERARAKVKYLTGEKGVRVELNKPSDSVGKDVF
Histone lysine demethylase PHF8, sequence (Q9UPP1 whole entry): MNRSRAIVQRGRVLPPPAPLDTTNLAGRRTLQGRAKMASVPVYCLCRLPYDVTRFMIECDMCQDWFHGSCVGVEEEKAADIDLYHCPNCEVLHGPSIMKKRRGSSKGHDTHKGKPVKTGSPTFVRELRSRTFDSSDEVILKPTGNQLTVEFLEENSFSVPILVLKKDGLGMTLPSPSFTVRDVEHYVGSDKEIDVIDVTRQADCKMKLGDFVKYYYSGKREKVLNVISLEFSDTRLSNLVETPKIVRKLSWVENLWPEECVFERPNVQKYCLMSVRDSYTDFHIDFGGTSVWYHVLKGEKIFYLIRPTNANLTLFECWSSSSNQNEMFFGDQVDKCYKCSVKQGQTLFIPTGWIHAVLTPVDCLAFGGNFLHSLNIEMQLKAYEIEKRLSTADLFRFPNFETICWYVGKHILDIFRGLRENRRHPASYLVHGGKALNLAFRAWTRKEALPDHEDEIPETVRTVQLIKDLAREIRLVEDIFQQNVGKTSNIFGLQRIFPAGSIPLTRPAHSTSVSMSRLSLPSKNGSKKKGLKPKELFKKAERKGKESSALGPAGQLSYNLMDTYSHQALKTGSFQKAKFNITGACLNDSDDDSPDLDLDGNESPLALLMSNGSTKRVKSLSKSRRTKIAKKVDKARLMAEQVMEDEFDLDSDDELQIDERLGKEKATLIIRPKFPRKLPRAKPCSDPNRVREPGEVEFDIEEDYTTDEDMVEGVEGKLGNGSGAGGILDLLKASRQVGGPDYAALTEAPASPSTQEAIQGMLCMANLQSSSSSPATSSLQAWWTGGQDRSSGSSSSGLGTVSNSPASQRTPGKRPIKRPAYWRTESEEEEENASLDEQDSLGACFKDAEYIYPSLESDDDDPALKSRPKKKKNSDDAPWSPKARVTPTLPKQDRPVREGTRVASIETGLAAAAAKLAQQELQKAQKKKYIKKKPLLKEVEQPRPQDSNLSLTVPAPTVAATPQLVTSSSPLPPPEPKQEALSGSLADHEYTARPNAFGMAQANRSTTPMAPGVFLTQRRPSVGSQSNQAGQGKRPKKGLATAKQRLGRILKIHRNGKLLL
Lysine-specific demethylase 6B, sequence (O15054 whole entry, the tested form may be a part): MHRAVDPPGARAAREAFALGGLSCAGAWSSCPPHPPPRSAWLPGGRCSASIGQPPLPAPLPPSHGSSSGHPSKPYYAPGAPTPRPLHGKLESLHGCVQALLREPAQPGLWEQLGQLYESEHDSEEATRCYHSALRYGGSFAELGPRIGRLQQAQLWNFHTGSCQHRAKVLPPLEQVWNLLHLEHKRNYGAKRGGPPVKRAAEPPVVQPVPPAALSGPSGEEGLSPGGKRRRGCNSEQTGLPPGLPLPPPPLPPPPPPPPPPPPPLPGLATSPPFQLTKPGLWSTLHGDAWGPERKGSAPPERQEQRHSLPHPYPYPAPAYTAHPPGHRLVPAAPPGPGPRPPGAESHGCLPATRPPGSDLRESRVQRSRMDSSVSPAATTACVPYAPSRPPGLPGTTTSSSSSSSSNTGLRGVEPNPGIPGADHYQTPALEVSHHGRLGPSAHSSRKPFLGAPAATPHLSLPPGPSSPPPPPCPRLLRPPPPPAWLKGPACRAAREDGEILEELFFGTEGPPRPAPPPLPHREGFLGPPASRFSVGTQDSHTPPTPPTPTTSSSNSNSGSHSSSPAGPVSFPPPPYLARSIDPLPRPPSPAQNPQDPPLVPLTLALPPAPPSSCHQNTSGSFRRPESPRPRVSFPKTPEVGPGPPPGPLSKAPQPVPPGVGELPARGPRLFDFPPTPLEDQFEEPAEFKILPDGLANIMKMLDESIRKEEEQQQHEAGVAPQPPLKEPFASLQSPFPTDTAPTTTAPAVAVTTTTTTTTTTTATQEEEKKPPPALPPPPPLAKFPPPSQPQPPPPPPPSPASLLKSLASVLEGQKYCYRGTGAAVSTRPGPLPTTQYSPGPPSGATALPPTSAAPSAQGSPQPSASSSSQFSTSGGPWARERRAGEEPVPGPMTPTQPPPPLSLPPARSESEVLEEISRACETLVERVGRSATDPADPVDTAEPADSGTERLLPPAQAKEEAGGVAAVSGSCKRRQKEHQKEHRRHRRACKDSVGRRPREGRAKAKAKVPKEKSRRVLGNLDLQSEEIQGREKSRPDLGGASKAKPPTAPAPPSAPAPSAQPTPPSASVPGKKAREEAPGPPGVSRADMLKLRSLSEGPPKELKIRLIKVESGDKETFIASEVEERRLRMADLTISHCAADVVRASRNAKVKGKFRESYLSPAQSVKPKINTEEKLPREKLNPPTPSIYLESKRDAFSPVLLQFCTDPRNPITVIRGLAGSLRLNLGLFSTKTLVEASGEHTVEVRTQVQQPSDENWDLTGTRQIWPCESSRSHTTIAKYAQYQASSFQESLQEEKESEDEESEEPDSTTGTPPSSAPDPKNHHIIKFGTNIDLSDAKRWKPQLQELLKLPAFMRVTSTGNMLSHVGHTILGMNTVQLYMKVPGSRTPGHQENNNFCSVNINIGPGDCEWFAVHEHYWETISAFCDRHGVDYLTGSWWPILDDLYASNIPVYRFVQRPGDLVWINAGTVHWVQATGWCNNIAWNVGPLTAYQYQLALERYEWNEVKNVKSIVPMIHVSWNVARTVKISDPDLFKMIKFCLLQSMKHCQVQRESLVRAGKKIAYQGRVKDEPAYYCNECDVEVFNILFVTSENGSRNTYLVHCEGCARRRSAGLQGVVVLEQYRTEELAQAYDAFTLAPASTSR

| SMILES | pIC50 [1] | pIC50 [2] | pIC50 [3] | pIC50 (Egl nine homolog 1) | pIC50 [4] | pIC50 [5] | pIC50 [6] | pIC50 [7] | pIC50 [8] | pIC50 [9] |
| --- | --- | --- | --- | --- | --- | --- | --- | --- | --- | --- |
| CN(C)NC(=O)CCC(=O)O | 5.68 | < 4.00 | < 4.00 | < 4.00 | 3.90 | < 4.00 | < 4.00 | < 4.00 |  |  |
| C[N+](C)(C)NC(=O)CCC(=O)O |  | < 4.00 | < 4.00 | < 4.00 | < 4.00 | < 4.00 | < 4.00 | < 4.00 | 4.46 | 4.20 |
| CNNC(=O)CCC(=O)O |  | < 4.00 | < 4.00 | 4.85 | < 4.00 | 5.96 | < 4.00 | 5.37 | 5.47 | 6.43 |
| NNC(=O)CCC(=O)O |  | < 4.00 | < 4.00 | < 4.00 | < 4.00 | 6.32 | < 4.00 | 6.70 | 6.32 | 6.60 |
| CN(C)N(C)C(=O)CCC(=O)O |  | < 4.00 | < 4.00 | < 4.00 | < 4.00 | < 4.00 | < 4.00 | < 4.00 | 4.94 | 5.43 |
| CC(C)NC(=O)CCC(=O)O |  | < 4.00 | < 4.00 | < 4.00 | < 4.00 | < 4.00 | < 4.00 | < 4.00 | < 4.00 | < 4.00 |
| CN(C)OC(=O)CCC(=O)O |  | < 4.00 | 4.38 | 5.20 | < 4.00 | 4.38 | < 4.00 | < 4.00 | 5.16 | 5.04 |
| CN(C)NC(=O)CCC(=O)NN(C)C |  | < 4.00 | < 4.00 | < 4.00 | < 4.00 | < 4.00 | < 4.00 | < 4.00 | 3.93 | < 4.00 |
| O=C(O)CCC(=O)NO |  | < 4.00 | 5.96 | 4.71 | 5.52 | 5.72 | < 4.00 | 6.40 | 5.77 | 6.37 |
| CC(=O)CC(=O)CCC(=O)O [SUCCINYLACETONE] |  | < 4.00 | 4.78 | < 4.00 | 4.90 | 5.35 | < 4.00 | 4.62 | 5.64 | 6.24 |
